Assay results from ChEMBL document CHEMBL4020760, “Discovery of a Small Molecule Probe That Post-Translationally Stabilizes the Survival Motor Neuron Protein for the Treatment of Spinal Muscular Atrophy” (J Med Chem, 2017).
Calls of active or inactive are those of the source. No cut-off for these calls is given here.

How the values were obtained:
SH-SY5Y = assay: Cytotoxicity against human SH-SY5Y cells assessed as reduction in cell viability at 100 times EC50 concentration after 48 hrs by CellTiter 96 AQueous one solution cell proliferation assay; assay type: cell-based
Procedure, shortened: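 SH-SY5Y cells seeded at 10,000/well, next day treated with graded compound doses in duplicate for 48 h, 0.2% DMSO constant; CellTiter 96 AQueous One reagent added for the last 4 h; cycloheximide 200 ng/mL as toxicity control.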

[1] = biological target: Survival motor neuron protein (Homo sapiens) (UniProt Q16637); assay: Stabilization of SMN protein in 3813T fibroblasts derived from human SMA patient assessed as increase in SMN protein level at 2 uM after 48 hrs by SDS-PAGE and immunoblot
Chain of Survival motor neuron protein (Homo sapiens) (Q16637 whole entry, the tested form may be a part): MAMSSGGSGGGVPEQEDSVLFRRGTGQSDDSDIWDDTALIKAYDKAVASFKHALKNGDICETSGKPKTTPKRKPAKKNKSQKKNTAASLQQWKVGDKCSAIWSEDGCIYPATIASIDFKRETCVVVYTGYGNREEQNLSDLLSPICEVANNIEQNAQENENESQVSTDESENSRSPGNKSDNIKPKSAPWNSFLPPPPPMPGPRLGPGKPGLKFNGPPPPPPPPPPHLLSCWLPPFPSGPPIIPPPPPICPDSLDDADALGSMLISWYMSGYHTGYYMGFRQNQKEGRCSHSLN

HEK293 [2] = assay: Effect on luciferase expression in human HEK293 cells expressing SV40 promoter at 10 to 30 uM after 24 hrs by luciferase reporter gene assay; assay type: ADME, cell-based; settings: hek293, 24 h
[3] = biological target: Survival motor neuron protein (Homo sapiens) (UniProt Q16637); assay: Stabilization of human luc fused SMN protein expressed in HEK293 cells at 10 uM after 24 hrs in presence of 10 uM cycloheximide by luciferase reporter gene assay; assay type: cell-based
Procedure, shortened: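 SMN2-luciferase reporter cells were maintained in high-glucose DMEM with 10% FBS, Pen/Strep and hygromycin at 37 °C. They were treated at the same time with cycloheximide (10 μM), to block protein synthesis, and with compound or DMSO. Cells were lysed at set time points, and SMN2-luc (firefly) and Renilla-luc activities were read by dual-luciferase assay.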

CYP2A6 = biological target: T1, CYP2A6 (Homo sapiens, UniProt P11509); assay: Inhibition of CYP2A6 (unknown origin) at 10 uM; assay type: ADME
T1 sequence (P11509 whole entry): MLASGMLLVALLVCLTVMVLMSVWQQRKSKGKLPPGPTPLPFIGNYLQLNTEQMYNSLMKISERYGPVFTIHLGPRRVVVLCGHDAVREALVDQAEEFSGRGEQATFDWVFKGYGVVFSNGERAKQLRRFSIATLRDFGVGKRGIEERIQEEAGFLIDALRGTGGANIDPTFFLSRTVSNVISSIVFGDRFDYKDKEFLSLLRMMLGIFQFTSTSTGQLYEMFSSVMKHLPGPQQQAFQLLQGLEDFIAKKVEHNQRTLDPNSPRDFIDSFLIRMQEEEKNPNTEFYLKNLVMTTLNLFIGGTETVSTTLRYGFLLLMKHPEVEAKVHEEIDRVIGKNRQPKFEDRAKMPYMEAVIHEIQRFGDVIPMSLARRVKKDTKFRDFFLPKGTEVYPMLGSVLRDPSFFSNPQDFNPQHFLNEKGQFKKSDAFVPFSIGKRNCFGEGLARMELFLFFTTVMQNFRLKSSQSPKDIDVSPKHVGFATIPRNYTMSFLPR

Oryctolagus cuniculus = organism: Oryctolagus cuniculus; assay: Effect on proteasome in rabbit reticulocyte lysates assessed as MBP-HPV-16 E6-mediated p53 degradation at 10 and 30 uM incubated for 30 mins prior to MBP-E6 addition by Western blot analysis
Procedure, shortened: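 Purified p53 and MBP-HPV16 E6. E6 (0.1 μM) or buffer then added for 2 h at 25 °C, stopped at 75 °C. p53 read by 10% SDS-PAGE/Western (PAb1801).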

CYP2C9 = CYP2C9 (Homo sapiens, UniProt P11712); assay: Inhibition of CYP2C9 (unknown origin) at 10 uM; assay type: ADME
Chain of CYP2C9 (P11712 whole entry): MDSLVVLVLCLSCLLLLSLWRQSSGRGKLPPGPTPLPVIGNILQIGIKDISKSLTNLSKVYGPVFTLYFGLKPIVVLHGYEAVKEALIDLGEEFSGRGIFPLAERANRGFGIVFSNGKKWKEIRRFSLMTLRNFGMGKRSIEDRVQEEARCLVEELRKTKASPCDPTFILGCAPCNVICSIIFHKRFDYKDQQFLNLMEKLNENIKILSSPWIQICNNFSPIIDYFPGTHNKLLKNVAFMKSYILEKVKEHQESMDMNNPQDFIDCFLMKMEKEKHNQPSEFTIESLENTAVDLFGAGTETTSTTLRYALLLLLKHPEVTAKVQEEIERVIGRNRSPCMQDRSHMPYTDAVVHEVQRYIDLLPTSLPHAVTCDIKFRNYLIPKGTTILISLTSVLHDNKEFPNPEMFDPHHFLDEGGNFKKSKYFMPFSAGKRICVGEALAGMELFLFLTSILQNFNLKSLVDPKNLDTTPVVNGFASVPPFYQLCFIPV

Plasma [4] = assay: Cmax in mouse plasma at 20 mg/kg, ip; assay type: ADME, organism-based; set-up: dose 20 mg/kg, route intraperitoneal; settings: in vivo
[5] = biological target: Survival motor neuron protein (Homo sapiens) (UniProt Q16637); assay: Stabilization of human SMN protein expressed in HEK293 cells expressing SMN2 promoter assessed as additive effect on SMN stabilization in presence of 0.1: 0.1 to 10:10 ratio of LDN-75654 to compound after 24 hrs by luciferase reporter gene assay; assay type: cell-based
Procedure, shortened: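 SMN2 reporter cells exposed 24 h to the two compounds alone or combined at constant ratio, DMSO held at 0.2%, and SMN-luc read. Theoretical additive effect taken as the sum of the single-agent activities.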

Renilla [6] = assay: Effect on renilla recombinant luciferase protein
[7] = AUC (0 to 24 hrs) in mouse brain at 20 mg/kg, po; assay type: ADME, organism-based; set-up: time < 24 hr, dose 20 mg/kg, route oral
CYP2C19 = CYP2C19 (Homo sapiens, UniProt P33261); assay: Inhibition of CYP2C19 (unknown origin) at 10 uM; assay type: ADME
Chain of CYP2C19 (P33261 whole entry): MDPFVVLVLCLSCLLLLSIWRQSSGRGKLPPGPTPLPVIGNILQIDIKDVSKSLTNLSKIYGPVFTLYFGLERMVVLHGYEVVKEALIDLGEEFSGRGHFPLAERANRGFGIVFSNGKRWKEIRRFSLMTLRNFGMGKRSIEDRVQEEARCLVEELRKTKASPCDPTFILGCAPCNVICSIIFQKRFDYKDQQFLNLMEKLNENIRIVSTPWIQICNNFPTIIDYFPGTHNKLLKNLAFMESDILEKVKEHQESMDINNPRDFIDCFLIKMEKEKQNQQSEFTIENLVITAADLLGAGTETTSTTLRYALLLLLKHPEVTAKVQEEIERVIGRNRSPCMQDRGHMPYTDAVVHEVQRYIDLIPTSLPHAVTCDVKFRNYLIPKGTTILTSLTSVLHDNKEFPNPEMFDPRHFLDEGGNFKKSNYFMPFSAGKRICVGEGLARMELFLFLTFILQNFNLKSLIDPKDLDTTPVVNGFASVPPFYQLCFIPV

HEK293 [8] = assay: Effect on basal level of polyubiquitinated protein in HEK293 cells at 1 and 10 uM incubated for 2 hrs by SDS-PAGE analysis; assay type: cell-based; settings: human, hek293, 2 h
Procedure, shortened: (§1)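 HEK293 cells pretreated 2 h with test compound or MG-132 (1 and 10 μM), then DMSO or cycloheximide (10 μM) added and incubated a further 6 h; final DMSO 0.2%. Lysates run on 4–15% gradient SDS-PAGE; anti-ubiquitin blot for polyubiquitinated proteins, tubulin as loading control.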

[9] = biological target: Voltage-gated inwardly rectifying potassium channel KCNH2 (Homo sapiens, UniProt Q12809); assay: Inhibition of human ERG at 10 uM
Chain of Voltage-gated inwardly rectifying potassium channel KCNH2 (Q12809 whole entry): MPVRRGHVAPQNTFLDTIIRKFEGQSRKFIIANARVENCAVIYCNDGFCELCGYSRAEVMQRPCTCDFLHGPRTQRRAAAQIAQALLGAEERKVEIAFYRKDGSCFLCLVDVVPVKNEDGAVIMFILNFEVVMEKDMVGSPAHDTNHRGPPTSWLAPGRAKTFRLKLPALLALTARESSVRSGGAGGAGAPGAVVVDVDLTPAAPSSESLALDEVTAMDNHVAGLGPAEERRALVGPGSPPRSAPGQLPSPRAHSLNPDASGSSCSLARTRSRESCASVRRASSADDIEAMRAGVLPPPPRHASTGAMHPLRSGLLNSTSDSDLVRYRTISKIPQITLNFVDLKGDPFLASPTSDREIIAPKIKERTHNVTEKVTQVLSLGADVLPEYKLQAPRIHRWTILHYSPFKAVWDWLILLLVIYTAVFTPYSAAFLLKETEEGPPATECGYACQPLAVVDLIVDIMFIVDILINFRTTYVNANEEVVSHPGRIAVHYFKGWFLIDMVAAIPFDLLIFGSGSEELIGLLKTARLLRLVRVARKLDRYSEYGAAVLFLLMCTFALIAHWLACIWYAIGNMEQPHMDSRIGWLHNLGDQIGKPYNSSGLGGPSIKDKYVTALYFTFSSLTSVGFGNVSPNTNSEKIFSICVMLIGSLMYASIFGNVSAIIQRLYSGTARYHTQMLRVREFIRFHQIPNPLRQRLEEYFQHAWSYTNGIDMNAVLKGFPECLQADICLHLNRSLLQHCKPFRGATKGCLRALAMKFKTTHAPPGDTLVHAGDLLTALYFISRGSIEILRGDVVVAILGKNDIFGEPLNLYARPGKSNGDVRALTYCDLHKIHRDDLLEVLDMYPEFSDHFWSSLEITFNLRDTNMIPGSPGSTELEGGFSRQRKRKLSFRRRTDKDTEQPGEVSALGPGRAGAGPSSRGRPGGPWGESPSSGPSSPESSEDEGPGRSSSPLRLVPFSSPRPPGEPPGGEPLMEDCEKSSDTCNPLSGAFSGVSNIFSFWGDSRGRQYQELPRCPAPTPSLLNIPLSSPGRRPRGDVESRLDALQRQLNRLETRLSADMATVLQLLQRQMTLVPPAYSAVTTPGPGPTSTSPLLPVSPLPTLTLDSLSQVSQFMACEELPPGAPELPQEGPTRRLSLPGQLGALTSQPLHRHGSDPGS

Plasma [10] = assay: AUC (0 to 24 hrs) in mouse plasma at 20 mg/kg, ip; assay type: ADME, organism-based; set-up: dose 20 mg/kg, time < 24 hr, route intraperitoneal; settings: in vivo
[11] = Drug degradation in 0.1 to 1 N HCL after 1 to 24 hrs by LC-MS method
Procedure, shortened: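 Compound held in 0.1 N and 1 N HCl at 37 °C for 24 h; aliquots taken at 1, 2, 4, 6 and 24 h and analysed by LCMS for percent degradation.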

CYP3A4 = CYP3A4 (Homo sapiens, UniProt P08684); assay: Inhibition of CYP3A4 (unknown origin) at 10 uM; assay type: ADME
Chain of CYP3A4 (P08684 whole entry): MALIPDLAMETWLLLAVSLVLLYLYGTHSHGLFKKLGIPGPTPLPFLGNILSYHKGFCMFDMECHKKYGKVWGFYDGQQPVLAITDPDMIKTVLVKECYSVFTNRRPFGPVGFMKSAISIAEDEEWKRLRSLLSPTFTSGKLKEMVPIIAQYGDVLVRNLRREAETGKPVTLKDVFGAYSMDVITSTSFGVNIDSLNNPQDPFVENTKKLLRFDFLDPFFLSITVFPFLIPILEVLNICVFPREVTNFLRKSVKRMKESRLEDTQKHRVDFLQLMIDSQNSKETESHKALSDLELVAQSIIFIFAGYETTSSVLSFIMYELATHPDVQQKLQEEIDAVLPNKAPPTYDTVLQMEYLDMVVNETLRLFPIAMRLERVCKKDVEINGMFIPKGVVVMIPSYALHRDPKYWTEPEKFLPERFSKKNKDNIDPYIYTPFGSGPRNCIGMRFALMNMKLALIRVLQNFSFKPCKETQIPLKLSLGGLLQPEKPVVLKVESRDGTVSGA

CYP2D6 = CYP2D6 (Homo sapiens, UniProt P10635); assay: Inhibition of CYP2D6 (unknown origin) at 10 uM; assay type: ADME
Chain of CYP2D6 (P10635 whole entry): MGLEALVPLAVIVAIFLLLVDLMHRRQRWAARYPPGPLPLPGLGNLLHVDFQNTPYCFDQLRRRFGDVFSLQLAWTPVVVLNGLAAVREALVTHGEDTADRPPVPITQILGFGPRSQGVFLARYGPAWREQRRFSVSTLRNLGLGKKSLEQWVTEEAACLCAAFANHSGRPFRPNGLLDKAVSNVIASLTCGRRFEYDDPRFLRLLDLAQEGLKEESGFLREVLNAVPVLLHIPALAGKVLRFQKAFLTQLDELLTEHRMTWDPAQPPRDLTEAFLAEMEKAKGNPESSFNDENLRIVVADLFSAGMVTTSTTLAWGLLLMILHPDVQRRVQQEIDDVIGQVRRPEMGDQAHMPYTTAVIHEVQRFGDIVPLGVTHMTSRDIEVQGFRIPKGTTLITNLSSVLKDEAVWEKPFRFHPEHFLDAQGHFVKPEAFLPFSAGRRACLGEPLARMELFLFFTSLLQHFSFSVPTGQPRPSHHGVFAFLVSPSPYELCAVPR

HEK293 [12] = assay: Effect on cycloheximide-induced reduction in basal level of polyubiquitinated protein level in HEK293 cells at 1 uM pretreated for 2 hrs followed by cycloheximide addition measured after 6 hrs by SDS-PAGE analysis; assay type: functional, cell-based; settings: Homo sapiens; procedure, shortened: as §1
[13] = Half life in mouse liver microsomes; assay type: ADME, microsome; settings: liver microsomes
Procedure, shortened: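 Compound stability in mouse and human liver microsomes, expressed as half-life in min.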

[14] = biological target: Survival motor neuron protein (Homo sapiens) (UniProt Q16637); assay: Stabilization of SMN protein in 3813T fibroblasts derived from human SMA patient assessed as increase in SMN protein level at 2 uM after 48 hrs by SDS-PAGE and immunoblot
Procedure, shortened: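 hTERT-immortalized SMA patient 3813T fibroblasts seeded at 6000/well, next day dosed for 48 h at indicated concentrations, 0.1% DMSO. Lysed in boiling buffer (150 mM NaCl, 10 mM Tris pH 8.0, 2% SDS), run on 10% SDS-PAGE, SMN immunoblotted, normalized to tubulin or actin as fold over DMSO; one-way ANOVA with Dunnett.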

Renilla [15] = assay: Effect on renilla recombinant luciferase protein expressed in HEK293 cells at 10 uM after 24 hrs in presence of 10 uM cycloheximide by renilla luciferase reporter gene assay; assay type: cell-based
Procedure, shortened: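 SMN2-luc reporter cells given cycloheximide (10 μM) together with compound (10 μM) or DMSO. Lysed at set time points; SMN-luc and Renilla-luc activities measured.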

Plasma [16] = assay: Half life in mouse plasma after 60 mins; assay type: ADME, cell-free; settings: 1 h

inhibition at 10 µM (CYP2A6): < 50%
Activity (Oryctolagus cuniculus): inactive
inhibition at 10 µM (CYP2C9): < 50%
Cmax (Plasma [4]): 7660 ng/mL
Activity (Renilla [6]): inactive
AUC(0-t) at 24 h [7]: 2220 ng·h/mL
inhibition at 10 µM (CYP2C19): < 50%
AUC (Plasma [10]): 34291 ng·h/mL
inhibition at 10 µM (CYP3A4): < 50%
inhibition at 10 µM (CYP2D6): < 50%
half-life [13]: 39 min
t1/2 (Plasma [16]): 326 min
Compound: O=C(Nc1ncc(C2(O)CCC2)s1)c1ccc(F)c(Cl)c1
Activity (SH-SY5Y): Non-Toxic
fold change (FC) [1]: 2
Activity (HEK293 [2]): Non-Toxic
Activity [3]: Active
Activity [5]: inactive
Activity (HEK293 [8]): Non-Toxic
inhibition (INH) [9]: Not Active
Drug degradation [11]: < 5%
Activity (HEK293 [12]): inactive
fold change (FC) [14]: 2
Activity (Renilla [15]): inactive
